# Assay results collected from several papers.
# Each line is one published result; the experiments were not run side by side.
# Target: G protein-coupled receptor kinase 4 (GRK4, Homo sapiens, UniProt P32298)
Structure (SMILES),effect on,action,method,concentration,measurement,result
O=c1[nH]c2ccccc2n1C1CCN(Cc2ccc(-c3[nH]c4cc5ncnc5cc4nc3-c3ccccc3)cc2)CC1,cell-free assay,,,0.5 µM,remaining signal,104%
Cn1cc(-c2cccc(N3CCc4c(sc5c4CC(C)(C)C5)C3=O)c2CO)cc(Nc2ccncn2)c1=O,enzyme activity,inhibitor,,1 µM,inhibition,-4%
Cn1cncc1[C@@](O)(COc1ccc(C#N)cc1-c1ccc(OC(F)(F)F)cc1)c1ccc(C#N)cc1,cell-free assay,,competition with immobilised ligand,1 µM,remaining binding,56%
Cc1nn(C)cc1-c1nc2c(N3CCN(Cc4ccc(Cl)cc4)CC3)c(Cl)cnc2[nH]1,binding,,competition with immobilised ligand,1 µM,remaining binding,41%
Nc1ncc(-c2nc(N3CCOCC3)nc(N3CCOCC3)n2)c(C(F)F)n1,binding,,competition with immobilised ligand,10 µM,remaining binding,74%
N#CC1(c2ccccn2)CCN(Cc2cc(C(=O)O)c(=O)n3ccccc23)CC1,cell-free assay,,competition with immobilised ligand,1 µM,remaining binding,68%
Cn1cc(-c2cc(F)cc(N3CCn4c(cc5c4CCCC5)C3=O)c2CO)cc(Nc2ccc(N3CCN(C4COC4)CC3)cn2)c1=O,enzyme activity,inhibitor,,0.1 µM,inhibition,12%
COc1ncccc1-c1cnn2ccc(N3CCN(C(=O)OC(C)C)CC3)nc12,binding,,competition with immobilised ligand,1 µM,remaining binding,70%
CC(C)(C)c1cc(C=C(C#N)C#N)cc(Br)c1O,enzyme activity,inhibitor,,0.5 µM,remaining activity,101%
